# Results: ChEMBL document CHEMBL1156957, “Synthesis, antitubulin, and antiproliferative SAR of analogues of 2-methoxyestradiol-3,17-O,O-bis-sulfamate” (J Med Chem, 2010)
# Tests used:
# HOP-62 = test: Antiproliferative activity against human HOP62 cells after 96 hrs by WST-1 assay; type: functional; conditions: HOP-62, 96 h
# SN12C = test: Antiproliferative activity against human SN12C cells after 96 hrs by WST-1 assay; type: functional
# SF-539 = test: Antiproliferative activity against human SF539 cells after 96 hrs by WST-1 assay; type: functional; conditions: SF-539, 96 h
# HCT-116 = test: Antiproliferative activity against human HCT116 cells after 96 hrs by WST-1 assay; type: functional; conditions: HCT-116, 96 h
# OVCAR-3 = test: Antiproliferative activity against human OVCAR-3 cells after 96 hrs by WST-1 assay; type: functional; conditions: OVCAR-3, 96 h
# UACC-62 = test: Antiproliferative activity against human UACC62 cells after 96 hrs by WST-1 assay; type: functional; conditions: UACC-62, 96 h
# DU-145 = test: Antiproliferative activity against human DU145 cells after 96 hrs by WST-1 assay; type: functional; conditions: DU-145, 96 h
# Method in brief: (§1)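 DU-145 and MDA-MB-231 cells kept in RPMI-1640 with 10% FBS, penicillin and streptomycin at 37 °C, 5% CO2. Seeded at 5000 cells/well and exposed to 10^-9–10^-4 M compound or vehicle for 96 h. Live cells counted by WST-1. Viability taken as percent of mean control and GI50 derived. Triplicate experiments.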
# MDA-MB-231 = test: Antiproliferative activity against human MDA-MB-231 cells after 96 hrs by WST-1 assay; type: functional; conditions: MDA-MB-231, 96 h; method in brief: as §1
# Bos taurus = species on record: Bos taurus; test: Displacement of [3H]colchicine from bovine brain tubulin at 5 uM after 10 mins
# [1] = Inhibition of bovine brain tubulin assembly assessed as decrease in turbidity after 20 mins; set-up: species or system Bos taurus
# Method in brief: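 Bovine brain tubulin at 1.0 mg/mL (10 μM) preincubated 15 min at 30 °C with varying compound concentrations, no GTP. Chilled on ice, then GTP added (0.4 mM final). Baseline taken at 0 °C, then rapid jump to 30 °C and turbidity rise followed spectrophotometrically for 20 min. IC50 is the concentration halving the turbidity increase.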
SMILES,GI50 (HOP-62),GI50 (SN12C),GI50 (SF-539),GI50 (HCT-116),GI50 (OVCAR-3),GI50 (UACC-62),GI50 (DU-145),GI50 (MDA-MB-231),inhibition (Bos taurus),IC50 [1]
COc1cc2c(cc1OCc1ccccc1)CC[C@@H]1[C@@H]2CC[C@]2(C)[C@@H](OS(C)(=O)=O)CC[C@@H]12,6.9 µM,19.9 µM,4.6 µM,5.9 µM,2.9 µM,14.4 µM,–,–,–,–
CCc1cc2c(cc1O)CC[C@@H]1[C@@H]2CC[C@@]2(C)[C@H]1CC[C@@H]2S(C)(=O)=O,–,–,–,–,–,–,> 100 µM,> 100 µM,–,–
COc1cc2c(cc1O)CC[C@@H]1[C@@H]2CC[C@]2(C)[C@@H](OS(C)(=O)=O)CC[C@@H]12,–,–,–,–,–,–,4.2 µM,2.37 µM,–,–
CCc1cc2c(cc1OS(N)(=O)=O)CC[C@@H]1[C@@H]2CC[C@]2(C)[C@@H](CCN(C)C)CC[C@@H]12,–,–,–,–,–,–,3.54 µM,2.96 µM,–,–
CCc1cc2c(cc1OS(N)(=O)=O)CC[C@@H]1[C@@H]2CC[C@]2(C)[C@@H](CS(C)(=O)=O)CC[C@@H]12,< 0.01 µM,< 0.01 µM,< 0.01 µM,< 0.01 µM,< 0.01 µM,10.7 µM,0.19 µM,0.23 µM,37%,2.1 µM
COc1cc2c(cc1OS(N)(=O)=O)CC[C@@H]1[C@@H]2CC[C@]2(C)[C@@H](NS(N)(=O)=O)CC[C@@H]12,–,–,–,–,–,–,6.13 µM,5.6 µM,–,–
COc1cc2c(cc1OS(N)(=O)=O)CC[C@@H]1[C@@H]2CC[C@]2(C)C(=O)CC[C@@H]12,–,–,–,–,–,–,0.46 µM,0.12 µM,22%,3.3 µM
CCc1cc2c(cc1O)CC[C@@H]1[C@@H]2CC[C@]2(C)[C@@H](NS(N)(=O)=O)CC[C@@H]12,–,–,–,–,–,–,> 100 µM,–,–,–
CCc1cc2c(cc1O)CC[C@@H]1[C@@H]2CC[C@]2(C)[C@@H](OS(C)(=O)=O)CC[C@@H]12,–,–,–,–,–,–,5.58 µM,–,–,–
COc1cc2c(cc1OS(N)(=O)=O)CC[C@@H]1[C@@H]2CC[C@]2(C)[C@@H](OS(C)(=O)=O)CC[C@@H]12,1.17 µM,3.1 µM,0.34 µM,0.78 µM,0.54 µM,0.65 µM,0.52 µM,0.23 µM,–,–
CCc1cc2c(cc1OS(N)(=O)=O)CC[C@@H]1[C@@H]2CC[C@@]2(C)[C@H]1CC[C@@H]2S(C)(=O)=O,–,–,–,–,–,–,0.11 µM,0.23 µM,28%,3.6 µM
CCc1cc2c(cc1OS(N)(=O)=O)CC[C@@H]1[C@@H]2CC[C@]2(C)[C@@H](OS(C)(=O)=O)CC[C@@H]12,< 0.01 µM,< 0.01 µM,< 0.01 µM,< 0.01 µM,< 0.01 µM,< 0.01 µM,0.57 µM,0.2 µM,49%,1.6 µM
CCc1cc2c(cc1O)CC[C@@H]1[C@@H]2CC[C@]2(C)[C@@H](NS(C)(=O)=O)CC[C@@H]12,–,–,–,–,–,–,> 100 µM,–,–,–
CCc1cc2c(cc1O)CC[C@@H]1[C@@H]2CC[C@]2(C)[C@@H](CCN(C)C)CC[C@@H]12,–,–,–,–,–,–,7.96 µM,4.74 µM,–,–
CCc1cc2c(cc1OS(N)(=O)=O)CC[C@@H]1[C@@H]2CC[C@]2(C)[C@@H](CN(C)C)CC[C@@H]12,13.5 µM,18.2 µM,12.6 µM,9.1 µM,12.6 µM,11.7 µM,3.05 µM,4.03 µM,–,–
COc1cc2c(cc1O)CC[C@@H]1[C@@H]2CC[C@]2(C)[C@@H](CC#N)CC[C@@H]12,–,–,–,–,–,–,0.49 µM,0.12 µM,–,–

SMILES,GI50 (HOP-62),GI50 (SN12C),GI50 (SF-539),GI50 (HCT-116),GI50 (OVCAR-3),GI50 (UACC-62),GI50 (DU-145),GI50 (MDA-MB-231),inhibition (Bos taurus),IC50 [1]
CCc1cc2c(cc1O)CC[C@@H]1[C@@H]2CC[C@]2(C)[C@@H](N)CC[C@@H]12,–,–,–,–,–,–,60.8 µM,–,–,–
CCc1cc2c(cc1OS(N)(=O)=O)CC[C@@H]1[C@@H]2CC[C@]2(C)[C@@H](OS(N)(=O)=O)CC[C@@H]12,< 0.01 µM,0.028 µM,< 0.01 µM,–,< 0.01 µM,< 0.01 µM,–,–,45%,1.3 µM
COc1cc2c(cc1O)CC[C@@H]1[C@@H]2CC[C@]2(C)[C@@H](O)CC[C@@H]12 [2-METHOXYESTRADIOL],0.7 µM,0.95 µM,0.32 µM,0.47 µM,0.21 µM,0.36 µM,1.22 µM,–,17%,7 µM
CCCc1cc2c(cc1OS(N)(=O)=O)CC[C@@H]1[C@@H]2CC[C@]2(C)C(OS(N)(=O)=O)CC[C@@H]12 (some centres not stated),–,–,–,–,–,–,3.4 µM,–,–,20 µM
CCc1cc2c(cc1OS(N)(=O)=O)CC[C@@H]1[C@@H]2CC[C@]2(C)[C@@H](CC#N)CC[C@@H]12,–,–,–,–,–,–,0.054 µM,0.141 µM,–,–
CCc1cc2c(cc1O)CC[C@@H]1[C@@H]2CC[C@]2(C)[C@@H](C[N+](=O)[O-])CC[C@@H]12,–,–,–,–,–,–,12.2 µM,10.4 µM,–,–
Cc1cc2c(cc1OS(N)(=O)=O)CC[C@@H]1[C@@H]2CC[C@]2(C)C(OS(N)(=O)=O)CC[C@@H]12 (some centres not stated),–,–,–,–,–,–,0.38 µM,–,46%,1.3 µM
COc1cc2c(cc1O)CC[C@@H]1[C@@H]2CC[C@]2(C)[C@@H](NS(C)(=O)=O)CC[C@@H]12,> 100 µM,> 100 µM,> 100 µM,60.3 µM,> 100 µM,> 100 µM,> 100 µM,–,–,–
CCc1cc2c(cc1O)CC[C@@H]1[C@@H]2CC[C@]2(C)[C@@H](CN(C)C)CC[C@@H]12,21.4 µM,43.7 µM,16.2 µM,11.5 µM,39.8 µM,18.6 µM,10.1 µM,9.5 µM,–,–
COc1cc2c(cc1O)CC[C@@H]1[C@@H]2CC[C@]2(C)[C@@H](NS(N)(=O)=O)CC[C@@H]12,–,–,–,–,–,–,58.6 µM,–,–,–
CCc1cc2c(cc1OS(N)(=O)=O)CC[C@@H]1[C@@H]2CC[C@]2(C)[C@@H](NS(C)(=O)=O)CC[C@@H]12,4.17 µM,6.92 µM,0.47 µM,4.37 µM,0.71 µM,5.89 µM,0.84 µM,3.52 µM,–,–
COc1cc2c(cc1OS(N)(=O)=O)CC[C@@H]1[C@@H]2CC[C@]2(C)[C@@H](NS(C)(=O)=O)CC[C@@H]12,9.6 µM,23.4 µM,3.2 µM,5.6 µM,3.5 µM,7.1 µM,9.9 µM,5.2 µM,–,–
COc1cc2c(cc1OS(N)(=O)=O)CC[C@@H]1[C@@H]2CC[C@]2(C)[C@@H](CC#N)CC[C@@H]12,–,–,–,–,–,–,0.062 µM,0.071 µM,78%,1.3 µM
COc1cc2c(cc1O)CC[C@@H]1[C@@H]2CC[C@]2(C)C(OS(N)(=O)=O)CC[C@@H]12 (some centres not stated),–,–,–,–,–,–,–,–,–,> 40 µM
COc1cc2c(cc1OS(N)(=O)=O)CC[C@@H]1[C@@H]2CC[C@]2(C)[C@@H](OS(N)(=O)=O)CC[C@@H]12,0.051 µM,–,0.036 µM,0.045 µM,< 0.01 µM,< 0.01 µM,–,–,28%,2.2 µM
COc1cc2c(cc1O)CC[C@@H]1[C@@H]2CC[C@]2(C)[C@@H](N)CC[C@@H]12,–,–,–,–,–,–,2.64 µM,3.56 µM,–,–
